Measured values from different studies.
Target: Serine/threonine-protein kinase 38-like (STK38L, Homo sapiens, UniProt Q9Y2H1)

Structure (SMILES) | read-out | action | method | cells | tested at | measurement | value
Cn1c2c(c3ccccc31)C(C#N)C(C)(C)NC2=O (centres unmarked) | thermal stability |  | DSF |  | 10 µM | ΔTm | 0 °C
Cc1c(C(=O)O)cc(-c2ccc(C3CCNCC3)cc2)c2ccc(-c3ccc(C(F)(F)F)cc3)cc12 | binding |  | competition with immobilised ligand |  | 1 µM | remaining binding | 100%
CC/C(=N\NC(=O)NCc1cccc(O)c1)c1ccc(O)c(C)c1O | enzyme activity | inhibitor |  |  | 0.1 µM | inhibition | 19.5%
O=C(Nc1cnn(-c2csc(C(=O)NC3COC3)c2)c1)Nc1c(F)cccc1Cl | enzyme activity | inhibitor |  |  | 5 µM | remaining activity | 94.8%
Cn1c2c(Cl)c(Cl)ccc2c2cc[nH]c(=O)c21 | thermal stability |  | DSF |  | 10 µM | ΔTm | 0 °C
CCN1CCN(Cc2ccc(NC(=O)c3ccc(C)c(Oc4ccnc5[nH]ccc45)c3)cc2C(F)(F)F)CC1 | target engagement in cells | inhibitor | chemoproteomics | Huh-7 | 1 µM | inhibition | -11.8%
Cc1ccc(C(=O)Nc2ccc(CN3CCN(C)CC3)c(C(F)(F)F)c2)cc1C#Cc1cnc2cccnn12 | enzyme activity |  |  |  | 23.5 nM | remaining activity | 99%
COc1cc(-c2cc(-c3ccc(N4CCNCC4)cc3)cnc2C)cc(OC)c1OC | enzyme activity | inhibitor |  |  | 0.1 µM | inhibition | 0%
C[C@@H]1CN(c2cc(-c3nn(C)c4ccc(OC5(C)CC5)cc34)ncn2)C[C@H](C)O1 | cell-free assay |  | competition with immobilised ligand |  | 1 µM | remaining binding | 72%
CN1CCC2(CC1)NC(=O)c1c(c3ccc(Cl)c(Cl)c3n1C)C2C#N (racemic) | thermal stability |  | DSF |  | 10 µM | ΔTm | 0 °C
NS(=O)(=O)c1cc(NC(=O)Cc2ccccc2)ccc1Oc1cccc(Cl)c1 | cell-free assay |  | competition with immobilised ligand |  | 1 µM | remaining binding | 100%
CN(C)c1ncc(F)c(-c2cnn3ncccc23)n1 | binding |  |  |  | 1 µM | remaining binding | 100%
O=c1nc(-c2ccccn2)sc2ccccc12 | binding |  | competition with immobilised ligand |  | 1 µM | remaining binding | 66%
CCC1(CC)NC(=O)c2c(c3ccc(Cl)c(Cl)c3n2C)C1C#N (centres unmarked) | thermal stability |  | DSF |  | 10 µM | ΔTm | 0 °C
CNc1cc(Oc2cc(C(=O)Nc3cc(N4CCN(C)CC4)cc(C(F)(F)F)c3)ccc2C)ncn1 | target engagement in cells | inhibitor | chemoproteomics | Huh-7 | 1 µM | inhibition | -35.6%
CC(C)(O)[C@H]1CC[C@H](Nc2ccc3ncc(-c4cccc(C(F)(F)F)c4)n3n2)CC1 | enzyme activity | inhibitor |  |  | 1 µM | remaining activity | 91.9%
CN(C)C(=O)Cn1cc(-c2nc([C@@](C)(c3ccc(-c4cnc(N)nc4)cc3)C3CC3)no2)cn1 | binding |  | competition with immobilised ligand |  | 1 µM | remaining binding | 91%
Cn1c2c(c3ccc(Cl)c(Cl)c31)C(C#N)C1(CCOCC1)NC2=O (centres unmarked) | thermal stability |  | DSF |  | 10 µM | ΔTm | -0.2 °C
CN(C(=O)c1ccccc1)c1cc(N(C)c2ccc3c(c2)CCc2ccc(C(=O)NCCN4CCOCC4)cc2C3=O)ccc1F | cell-free assay |  | competition with immobilised ligand |  | 1 µM | remaining binding | 47%
Cn1c2c(c3ccc(Cl)c(Cl)c31)C(C#N)C1(CCN(C(=O)OC(C)(C)C)CC1)NC2=O (racemic) | thermal stability |  | DSF |  | 10 µM | ΔTm | -0.1 °C
